Our source for the inhibition and Relative rate values is ChEMBL document CHEMBL1124043, “Pyrido[2,1-b]quinazolinecarboxamide derivatives as platelet activating factor antagonists” (J Med Chem, 1988).

Data set [1] deals with Platelet-activating factor receptor (Canis familiaris). As to the kind of experiment: Percent inhibition of binding of platelet activating factor (PAF) to dog platelets using [3H]PAF as radioligand at a concentration of 1 uM. The note with it: Canis lupus familiaris.
For the next data set, the species on record is Cavia porcellus. As to the kind of experiment: Relative rate of hydrolysis in guinea pig whole liver homogenates. It counts as ADME. A digest of the protocol:
(§1)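 Whole liver homogenate, equivalent to 21 mg fresh liver, in 40 mM potassium phosphate pH 7.4 with 0.4 mM substrate, final volume 1.0 mL. Incubated 10 min at 37 °C, then quenched with acetonitrile-methanol (9:1). Amine product measured in the supernatant by HPLC. Unincubated and no-substrate controls run in parallel. Rate expressed as nmol formed/10 min per 21 mg liver.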

A short description of data set [2]: Relative rate of hydrolysis in squirrel monkey whole liver homogenates. In kind it is ADME, tissue-based. The note with it: saimiri, tissue homogenate. A digest of the protocol: as §1
The species entered for a further data set is Canis familiaris. Description: Relative rate of hydrolysis in dog whole liver homogenates. It counts as ADME, Canis lupus familiaris. A digest of the protocol:
as §1

What is called inhibition is the percentage by which the read-out fell short of the control. In the case of `Cc1cc2nc3ccc(C(=O)NCCCCc4ccccc4)cn3c(=O)c2cc1C`, the inhibition in data set [1] was determined as 4%. In the data set filed under Cavia porcellus, `CC(C)c1ccc2nc3ccc(C(=O)NC(C)(C)CCCc4cccnc4)cn3c(=O)c2c1` gave a Relative rate of less than 0.01.

Consider `CC(C)c1ccc2nc3ccc(C(=O)NCCCCCCCc4cccnc4)cn3c(=O)c2c1`, for which the inhibition in data set [1] amounted to 19%. In the case of `CC(C)c1ccc2nc3ccc(C(=O)NCCCCc4cccnc4)cn3c(=O)c2c1`, the Relative rate in the data set listed under Cavia porcellus is recorded as 1.

Consider `CC(C)c1ccc2nc3ccc(C(=O)N[C@H](C)CCCc4cccnc4)cn3c(=O)c2c1`, for which the figures for the Relative rate (in data set [2]; in the data set listed under Cavia porcellus; in the data set listed under Canis familiaris) were less than 0.01, 0.063 and less than 0.01, respectively.

With `CC(CCCc1cccnc1)NC(=O)c1ccc2nc3ccc(C(C)C)cc3c(=O)n2c1` (racemic), the Relative rate in data set [2] is 0.49; in the data set filed under Cavia porcellus it was 0.35; in the data set filed under Canis familiaris, 1.9. For the molecule `CC(C)c1ccc2nc3ccc(C(=O)N[C@@H](C)CCCc4cccnc4)cn3c(=O)c2c1`, the values for the Relative rate (in data set [2]; in the data set filed under Cavia porcellus; in the data set listed under Canis familiaris) were 0.26, 0.5 and 1.9, respectively.

In data set [1], `CC(C)c1ccc2nc3ccc(S(=O)(=O)NCCCCc4cccnc4)cn3c(=O)c2c1` gave an inhibition of 7%.

As to `CC(C)c1ccc2nc3ccc(C(=O)NCCCc4cccnc4)cn3c(=O)c2c1`, the inhibition in data set [1] was found to be 5%. In turn, `Cc1cc2nc3ccc(C(=O)NCCCCc4ccc[n+](C)c4)cn3c(=O)c2cc1C` gave an inhibition in data set [1] of 0%.

In data set [1], `CC(C)c1ccc2nc3ccc(CNCCCCc4cccnc4)cn3c(=O)c2c1` gave an inhibition of 15%. In the case of `CC(C)c1ccc2nc3ccc(CCCCCCc4cccnc4)cn3c(=O)c2c1`, the inhibition in data set [1] was determined as 15%.

`CC(C)c1ccc2nc3ccc(C(=O)NCCCCCc4cccnc4)cn3c(=O)c2c1` registered an inhibition in data set [1] of 9%. For the molecule `Cc1cc2nc3ccc(C(=O)NCCCCc4cnc[n+](C)c4)cn3c(=O)c2cc1C`, in data set [1], the inhibition amounted to 0%.
